From ChEMBL document CHEMBL2390913, “In vitro biosynthesis, isolation, and identification of predominant metabolites of 2-(4-(2-hydroxyethoxy)-3,5-dimethylphenyl)-5,7-dimethoxyquinazolin-4(3H)-one (RVX-208)” (Eur J Med Chem, 2013)

Tests used:
[1] = Drug metabolism in New Zealand White rabbit liver S9 fraction assessed per mg/ml of protein at 0.2 mM after 24 hrs by LC-MS/MS analysis in presence of 5 mM UDPGA; assay type: ADME, subcellular, Oryctolagus cuniculus; details: read-out: Drug metabolism
Summary of the method: (§1)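 Optimization incubations with rabbit or calf liver microsomes or rabbit S9. Final substrate was 0.2, 0.5 or 2 mM, from DMSO stocks diluted 100-fold. Protein was 1 or 4 mg/mL and UDPGA 5 or 25 mM. Other components were 100 mM potassium phosphate pH 7.4 and an NADPH regenerating system. Microsomes were pre-treated on ice with alamethicin. Reactions ran at 37 °C, were stopped with methanol, processed, and analysed by LC/MS.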

[2] = Drug metabolism in New Zealand White rabbit liver microsomes assessed per mg/ml of protein at 2 mM after 24 hrs by LC-MS/MS analysis in presence of 25 mM UDPGA; assay type: ADME, Oryctolagus cuniculus, Microsome; details: read-out: Drug metabolism; summary of the method: as §1
[3] = Drug metabolism in calf liver microsomes assessed per 4 mg/ml of protein at 0.5 mM after 24 hrs by LC-MS/MS analysis in presence of 5 mM UDPGA; assay type: ADME, Bos taurus, Microsome; details: cattle, read-out: Drug metabolism; summary of the method: as §1
[4] = Drug metabolism in calf liver microsomes assessed per mg/ml of protein at 2 mM after 24 hrs by LC-MS/MS analysis in presence of 5 mM UDPGA; assay type: ADME, Bos taurus, Microsome; details: cattle, read-out: Drug metabolism; summary of the method: as §1
[5] = Drug metabolism in New Zealand White rabbit liver microsomes assessed per 4 mg/ml of protein at 0.5 mM after 24 hrs by LC-MS/MS analysis in presence of 25 mM UDPGA; assay type: ADME, Oryctolagus cuniculus, Microsome; details: read-out: Drug metabolism; summary of the method: as §1
[6] = Drug metabolism in New Zealand White rabbit liver microsomes assessed per mg/ml of protein at 0.5 mM after 24 hrs by LC-MS/MS analysis in presence of 25 mM UDPGA; assay type: ADME, Oryctolagus cuniculus, Microsome; details: read-out: Drug metabolism; summary of the method: as §1
[7] = Drug metabolism in New Zealand White rabbit liver microsomes assessed per mg/ml of protein at 0.5 mM after 24 hrs by LC-MS/MS analysis in presence of 5 mM UDPGA; assay type: ADME, Oryctolagus cuniculus, Microsome; details: read-out: Drug metabolism; summary of the method: as §1
[8] = Drug metabolism in New Zealand White rabbit liver microsomes assessed per mg/ml of protein at 0.2 mM after 24 hrs by LC-MS/MS analysis in presence of 5 mM UDPGA; assay type: ADME, Oryctolagus cuniculus, Microsome; details: read-out: Drug metabolism; summary of the method: as §1
[9] = tested on: Liver microsomes; experiment: Drug metabolism in human liver microsomes assessed as M5 metabolite level at 100 uM after 4 hrs by LC/MS analysis in presence of UDPGA; assay type: ADME, Microsome
Summary of the method: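 Human liver microsomes under the screening protocol. Mix: 0.50 mg protein in 0.5 mL, 100 mM potassium phosphate pH 7.4, NADPH regenerating system, 5 mM UDPGA, 5 mM D-saccharic acid lactone. Microsomes were pre-incubated with alamethicin and the mix pre-warmed 5 min at 37 °C. After 4 h at 37 °C, the reaction was diluted with cold methanol and centrifuged. The filtered supernatant went to analytical HPLC; the M5 fraction was taken for MS/MS.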

[10] = Drug metabolism in calf liver microsomes assessed per 4 mg/ml of protein at 2 mM after 24 hrs by LC-MS/MS analysis in presence of 5 mM UDPGA; assay type: ADME, Bos taurus, Microsome; details: cattle, read-out: Drug metabolism; summary of the method: as §1
[11] = Drug metabolism in New Zealand White rabbit liver microsomes assessed per 4 mg/ml of protein at 0.5 mM after 24 hrs by LC-MS/MS analysis in presence of 5 mM UDPGA; assay type: ADME, Oryctolagus cuniculus, Microsome; details: read-out: Drug metabolism; summary of the method: as §1
[12] = Drug metabolism in New Zealand White rabbit liver microsomes assessed per mg/ml of protein at 0.2 mM after 24 hrs by LC-MS/MS analysis in presence of 25 mM UDPGA; assay type: ADME, Oryctolagus cuniculus, Microsome; details: read-out: Drug metabolism; summary of the method: as §1
[13] = Drug metabolism in New Zealand White rabbit liver microsomes assessed per mg/ml of protein at 2 mM after 24 hrs by LC-MS/MS analysis in presence of 5 mM UDPGA; assay type: ADME, Oryctolagus cuniculus, Microsome; details: read-out: Drug metabolism; summary of the method: as §1
[14] = Drug metabolism in New Zealand White rabbit liver microsomes assessed per 4 mg/ml of protein at 2 mM after 24 hrs by LC-MS/MS analysis in presence of 25 mM UDPGA; assay type: ADME, Oryctolagus cuniculus, Microsome; details: read-out: Drug metabolism; summary of the method: as §1
[15] = Drug metabolism in New Zealand White rabbit liver S9 fraction assessed per mg/ml of protein at 0.5 mM after 24 hrs by LC-MS/MS analysis in presence of 25 mM UDPGA; assay type: ADME, subcellular, Oryctolagus cuniculus; details: read-out: Drug metabolism; summary of the method: as §1
[16] = Drug metabolism in New Zealand White rabbit liver S9 fraction assessed per mg/ml of protein at 0.2 mM after 24 hrs by LC-MS/MS analysis in presence of 25 mM UDPGA; assay type: ADME, subcellular, Oryctolagus cuniculus; details: read-out: Drug metabolism; summary of the method: as §1
[17] = Activity at human recombinant glucuronyl transferase at 100 uM after 1 to 24 hrs by LC-MS/MS analysis in presence of UDPGA; assay type: ADME
Summary of the method: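 Recombinant human UDP-glucuronyl transferases. The mix held 100 mM potassium phosphate pH 7.4, 3.3 mM MgCl2, 5 mM UDPGA, and enzyme protein at 0.025–1 mg/mL depending on the enzyme. Substrate came from a 10 mM methanol stock. Mixtures were pre-warmed 5 min at 37 °C, the enzyme was added, and they were shaken at 37 °C for 1, 6 or 24 h. Methanol quench, centrifugation, filtration, drying, resuspension, LC/MS.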

[18] = Drug metabolism in New Zealand White rabbit liver microsomes assessed per 4 mg/ml of protein at 2 mM after 24 hrs by LC-MS/MS analysis in presence of 5 mM UDPGA; assay type: ADME, Oryctolagus cuniculus, Microsome; details: read-out: Drug metabolism; summary of the method: as §1
[19] = Drug metabolism in New Zealand White rabbit liver S9 fraction assessed per mg/ml of protein at 0.5 mM after 24 hrs by LC-MS/MS analysis in presence of 5 mM UDPGA; assay type: ADME, subcellular, Oryctolagus cuniculus; details: read-out: Drug metabolism; summary of the method: as §1
[20] = Drug metabolism in New Zealand White rabbit liver S9 fraction assessed per 4 mg/ml of protein at 2 mM after 24 hrs by LC-MS/MS analysis in presence of 25 mM UDPGA; assay type: ADME, subcellular, Oryctolagus cuniculus; details: read-out: Drug metabolism; summary of the method: as §1
[21] = Drug metabolism in New Zealand White rabbit liver S9 fraction assessed per 4 mg/ml of protein at 2 mM after 24 hrs by LC-MS/MS analysis in presence of 5 mM UDPGA; assay type: ADME, subcellular, Oryctolagus cuniculus; details: read-out: Drug metabolism; summary of the method: as §1
[22] = Drug metabolism in New Zealand White rabbit liver S9 fraction assessed per 4 mg/ml of protein at 0.5 mM after 24 hrs by LC-MS/MS analysis in presence of 5 mM UDPGA; assay type: ADME, subcellular, Oryctolagus cuniculus; details: read-out: Drug metabolism; summary of the method: as §1
[23] = Drug metabolism in New Zealand White rabbit liver S9 fraction assessed per 20 mg of protein at 1 mM after 24 hrs by LC/MS analysis in presence of UDPGA; assay type: ADME, subcellular, Oryctolagus cuniculus; details: read-out: Drug metabolism
Summary of the method: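 Scale-up reaction with rabbit liver S9. Each mix was 10 mL with 20 mg S9 protein, 100 mM potassium phosphate pH 7.4, 1 mM substrate (from a 0.1 M DMSO stock), an NADPH regenerating system (1.3 mM NADP+, 3.3 mM glucose-6-phosphate, 0.4 U/mL G6PDH, 3.3 mM MgCl2) and 10 mM UDPGA. Six parallel vials were shaken 24 h at 37 °C, then pooled, methanol-quenched, and passed through C18 SPE and prep HPLC.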

[24] = Drug metabolism in New Zealand White rabbit liver S9 fraction assessed per 4 mg/ml of protein at 0.5 mM after 24 hrs by LC-MS/MS analysis in presence of 25 mM UDPGA; assay type: ADME, subcellular, Oryctolagus cuniculus; details: read-out: Drug metabolism; summary of the method: as §1
[25] = Drug metabolism in New Zealand White rabbit liver S9 fraction assessed per mg/ml of protein at 2 mM after 24 hrs by LC-MS/MS analysis in presence of 5 mM UDPGA; assay type: ADME, subcellular, Oryctolagus cuniculus; details: read-out: Drug metabolism; summary of the method: as §1
[26] = Drug metabolism in New Zealand White rabbit liver S9 fraction assessed per mg/ml of protein at 2 mM after 24 hrs by LC-MS/MS analysis in presence of 25 mM UDPGA; assay type: ADME, subcellular, Oryctolagus cuniculus; details: read-out: Drug metabolism; summary of the method: as §1

- metabolised at 24 h, 200 µM [1]: 22.3%
- metabolised at 24 h, 2000 µM [2]: 39.7%
- metabolised at 24 h, 500 µM [3]: 56%
- metabolised at 24 h, 2000 µM [4]: 40.9%
- metabolised at 24 h, 500 µM [5]: 54.3%
- metabolised at 24 h, 500 µM [6]: 49.4%
- metabolised at 24 h, 500 µM [7]: 39.5%
- metabolised at 24 h, 200 µM [8]: 34.6%
- Drug metabolism [9]: Active
- metabolised at 24 h, 2000 µM [10]: 50.1%
- metabolised at 24 h, 500 µM [11]: 24.1%
- metabolised at 24 h, 200 µM [12]: 49.7%
- metabolised at 24 h, 2000 µM [13]: 38.4%
- metabolised at 24 h, 2000 µM [14]: 48.9%
- metabolised at 24 h, 500 µM [15]: 25.7%
- metabolised at 24 h, 200 µM [16]: 21.4%
- Activity [17]: < 1%
- metabolised at 24 h, 2000 µM [18]: 30%
- metabolised at 24 h, 500 µM [19]: 23.2%
- metabolised at 24 h, 2000 µM [20]: 35.2%
- metabolised at 24 h, 2000 µM [21]: 30.3%
- metabolised at 24 h, 500 µM [22]: 33%
- metabolised at 24 h, 1000 µM [23]: 22%
- metabolised at 24 h, 500 µM [24]: 41.3%
- metabolised at 24 h, 2000 µM [25]: 17.5%
- metabolised at 24 h, 2000 µM [26]: 16.7%
Compound: COc1cc(OC)c2c(=O)[nH]c(-c3cc(C)c(OCCO)c(C)c3)nc2c1 [APABETALONE]
